# Activity calls are given as the source filed them. The rule behind the calls is not given here.
# Test system: A549
# Assay: Induction of apoptosis in human A549 cells assessed as viable cells at 0.01 uM after 24 hrs by Annexin V and propidium iodide staining-based flow cytometric analysis (reference value: 83%)
# Assay type: functional
# Settings: A549, 24 h, read-out: Activity
row,SMILES,viability at 0.01 µM
1,COc1cc2cc(NC(=O)/C=C/c3ccc(Cl)cc3)c(=O)oc2cc1O,86.4%

# Test system: not listed separately
# Assay: Cytotoxicity against human HCT116 cells assessed as growth inhibition after 72 hrs by MTT assay
# Assay type: functional, cell-based
# Settings: HCT-116, 72 h
# Outline: (§1)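 MTT viability assay. Cells were seeded at 5000 per well, incubated overnight, then exposed to compound at a range of concentrations for 72 h. MTT was added from a 5 mg/mL stock for 4 h, and absorbance was read at 570 nm. IC50 (50% viability inhibition) was calculated by the logit method. Each concentration was run at least three times.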
row,SMILES,IC50
1,COc1ccc(/C=C/C(=O)Nc2cc3cc(OC)c(O)cc3oc2=O)cc1,505 nM
2,COc1cc2cc(NC(=O)/C=C/c3ccc(Cl)cc3)c(=O)oc2cc1O,684 nM

# Test system: A549
# Assay: Induction of apoptosis in human A549 cells assessed as late apoptotic cells at 1 uM after 24 hrs by Annexin V and propidium iodide staining-based flow cytometric analysis (reference value: 7.4%)
# Assay type: functional
# Settings: not given
row,SMILES,Activity
1,COc1cc2cc(NC(=O)/C=C/c3ccc(Cl)cc3)c(=O)oc2cc1O,7.3%

# Test system: A549
# Assay: Cell cycle arrest in human A549 cells assessed as accumulation at G2/M phase at 0.01 to 1 uM after 24 hrs by propidium iodide staining-based flow cytometric analysis
# Assay type: functional
# Settings: not given
# Outline: (§2)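 A549 cells (3 × 10^5 per well) were seeded overnight, then treated at 0, 0.01, 0.1 or 1 µM for 24 h. Cells were harvested, washed in cold PBS and fixed in cold 70% ethanol for at least 24 h. They were then RNase A-treated and stained with propidium iodide (50 µg/mL) at room temperature. DNA content was analysed by FACSCalibur flow cytometry.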
row,SMILES,Activity
1,COc1cc2cc(NC(=O)/C=C/c3ccc(Cl)cc3)c(=O)oc2cc1O,inactive

# Test system: A549
# Assay: Cytotoxicity against human A549 cells assessed as growth inhibition after 72 hrs by MTT assay
# Assay type: functional, cell-based
# Settings: A549, 72 h
# Outline: as §1
row,SMILES,IC50
1,COc1ccc(/C=C/C(=O)Nc2cc3cc(OC)c(O)cc3oc2=O)cc1,649 nM
2,COc1cc2cc(NC(=O)/C=C/c3ccc(Cl)cc3)c(=O)oc2cc1O,249 nM

# Test system: MCF7
# Assay: Cytotoxicity against human MCF7 cells assessed as growth inhibition at 10^-5 M after 72 hrs by MTT assay relative to control
# Assay type: functional
# Settings: MCF7, 72 h, read-out: GI
row,SMILES,inhibition of growth at 10 µM
1,COc1ccc(/C=C/C(=O)Nc2cc3cc(OC)c(O)cc3oc2=O)cc1,44.8%
2,COc1cc2cc(NC(=O)/C=C/c3ccc(Cl)cc3)c(=O)oc2cc1O,70.1%

# Test system: MDA-MB-231
# Assay: Cytotoxicity against human MDA-MB-231 cells assessed as growth inhibition after 72 hrs by MTT assay
# Assay type: functional, cell-based
# Settings: MDA-MB-231, 72 h
# Outline: as §1
row,SMILES,IC50
1,COc1ccc(/C=C/C(=O)Nc2cc3cc(OC)c(O)cc3oc2=O)cc1,578 nM
2,COc1cc2cc(NC(=O)/C=C/c3ccc(Cl)cc3)c(=O)oc2cc1O,231 nM

# Test system: A549
# Assay: Cell cycle arrest in human A549 cells assessed as accumulation at S phase at 1 uM after 24 hrs by propidium iodide staining-based flow cytometric analysis relative to control
# Assay type: functional
# Settings: not given
# Outline: as §2
row,SMILES,Activity
1,COc1cc2cc(NC(=O)/C=C/c3ccc(Cl)cc3)c(=O)oc2cc1O,19.3%

# Test system: Mus musculus
# Assay: Toxicity in C57BL/6 mouse allografted with mouse LLC cells assessed as change in body weight at 2.5 to 10 mg/kg, ip administered for 14 days measured during compound dosing
# Assay type: organism-based
# Parameters: dose 2.5-10 mg/kg, route intraperitoneal
# Settings: in vivo, 336 h
# Outline: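 LLC-bearing female C57BL/6 mice (18–22 g; 3 × 10^6 cells s.c., right flank) were randomized into groups of 10 and dosed i.p. daily for 14 days, with a saline control. Body weight was recorded every day from the first treatment.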
row,SMILES,Activity
1,COc1cc2cc(NC(=O)/C=C/c3ccc(Cl)cc3)c(=O)oc2cc1O,Non-toxic

# Test system: Lewis lung carcinoma cell line
# Assay: Antitumor activity against mouse LLC cells allografted in ip dosed C57BL/6 mouse assessed as tumor growth inhibition administered for 14 days measured on day 15
# Assay type: functional, organism-based
# Settings: not given
# Outline: (§3)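 Female C57BL/6 mice (18–22 g) given 3 × 10^6 Lewis lung cancer cells subcutaneously in the right flank; dosing began 7 to 21 days after inoculation. Mice were randomized into groups of 10. Treatment was intraperitoneal daily for 14 days at 2.5, 5 or 10 mg/kg, with a saline control group. Tumors were excised and weighed when the mice were killed after 14 days.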
row,SMILES,TGI
1,COc1cc2cc(NC(=O)/C=C/c3ccc(Cl)cc3)c(=O)oc2cc1O,Dose-dependent effect

# Test system: A549
# Assay: Cell cycle arrest in human A549 cells assessed as accumulation at S phase at 0.1 uM after 24 hrs by propidium iodide staining-based flow cytometric analysis relative to control
# Assay type: functional
# Settings: not given
# Outline: as §2
row,SMILES,Activity
1,COc1cc2cc(NC(=O)/C=C/c3ccc(Cl)cc3)c(=O)oc2cc1O,19.6%

# Test system: A549
# Assay: Induction of apoptosis in human A549 cells assessed as late apoptotic cells at 0.1 uM after 24 hrs by Annexin V and propidium iodide staining-based flow cytometric analysis (reference value: 7.4%)
# Assay type: functional
# Settings: not given
row,SMILES,Activity
1,COc1cc2cc(NC(=O)/C=C/c3ccc(Cl)cc3)c(=O)oc2cc1O,3.6%

# Test system: Lewis lung carcinoma cell line
# Assay: Antitumor activity against mouse LLC cells allografted in C57BL/6 mouse assessed as tumor growth inhibition at 2.5 mg/kg, ip administered for 14 days measured on day 15 relative to control
# Assay type: functional
# Settings: route intraperitoneal, read-out: TGI
# Outline: as §3
row,SMILES,inhibition in vivo at 2.5 mg/kg
1,COc1cc2cc(NC(=O)/C=C/c3ccc(Cl)cc3)c(=O)oc2cc1O,18.1%

# Test system: A549
# Assay: Cell cycle arrest in human A549 cells assessed as accumulation at S phase at 0.01 uM after 24 hrs by propidium iodide staining-based flow cytometric analysis relative to control
# Assay type: functional
# Settings: not given
# Outline: as §2
row,SMILES,Activity
1,COc1cc2cc(NC(=O)/C=C/c3ccc(Cl)cc3)c(=O)oc2cc1O,9.2%

# Test system: Lewis lung carcinoma cell line
# Assay: Antitumor activity against mouse LLC cells allografted in C57BL/6 mouse assessed as tumor growth inhibition at 5 mg/kg, ip administered for 14 days measured on day 15 relative to control
# Assay type: functional
# Settings: route intraperitoneal, read-out: TGI
# Outline: as §3
row,SMILES,inhibition in vivo at 5 mg/kg
1,COc1cc2cc(NC(=O)/C=C/c3ccc(Cl)cc3)c(=O)oc2cc1O,33.6%

# Test system: A549
# Assay: Induction of apoptosis in human A549 cells assessed as early apoptotic cells at 0.1 uM after 24 hrs by Annexin V and propidium iodide staining-based flow cytometric analysis (reference value: 8.2%)
# Assay type: functional
# Settings: not given
row,SMILES,Activity
1,COc1cc2cc(NC(=O)/C=C/c3ccc(Cl)cc3)c(=O)oc2cc1O,8.3%

# Test system: A549
# Assay: Induction of apoptosis in human A549 cells assessed as dead cells at 0.1 uM after 24 hrs by Annexin V and propidium iodide staining-based flow cytometric analysis (reference value: 1.4%)
# Assay type: functional
# Settings: not given
row,SMILES,Activity
1,COc1cc2cc(NC(=O)/C=C/c3ccc(Cl)cc3)c(=O)oc2cc1O,2.4%

# Test system: Lewis lung carcinoma cell line
# Assay: Antitumor activity against mouse LLC cells allografted in C57BL/6 mouse assessed as tumor growth inhibition at 10 mg/kg, ip administered for 14 days measured on day 15 relative to control
# Assay type: functional
# Settings: route intraperitoneal, read-out: TGI
# Outline: as §3
row,SMILES,inhibition in vivo at 10 mg/kg
1,COc1cc2cc(NC(=O)/C=C/c3ccc(Cl)cc3)c(=O)oc2cc1O,49.5%

# Test system: A549
# Assay: Induction of apoptosis in human A549 cells assessed as dead cells at 0.01 uM after 24 hrs by Annexin V and propidium iodide staining-based flow cytometric analysis (reference value: 1.4%)
# Assay type: functional
# Settings: not given
row,SMILES,Activity
1,COc1cc2cc(NC(=O)/C=C/c3ccc(Cl)cc3)c(=O)oc2cc1O,4.3%

# Test system: A549
# Assay: Cell cycle arrest in human A549 cells assessed as accumulation at G0/G1 phase at 0.01 to 1 uM after 24 hrs by propidium iodide staining-based flow cytometric analysis
# Assay type: functional
# Settings: in the assay text read “S phase” for “G0/G1 phase”
# Outline: as §2
row,SMILES,Activity
1,COc1cc2cc(NC(=O)/C=C/c3ccc(Cl)cc3)c(=O)oc2cc1O,Active

# Test system: not listed separately
# Assay: Cytotoxicity against human HCT116 cells assessed as growth inhibition at 10^-5 M after 72 hrs by MTT assay relative to control
# Assay type: functional
# Settings: HCT-116, 72 h, read-out: GI
row,SMILES,inhibition of growth at 10 µM
1,COc1ccc(/C=C/C(=O)Nc2cc3cc(OC)c(O)cc3oc2=O)cc1,75.7%
2,COc1cc2cc(NC(=O)/C=C/c3ccc(Cl)cc3)c(=O)oc2cc1O,64.3%

# Test system: MDA-MB-231
# Assay: Cytotoxicity against human MDA-MB-231 cells assessed as growth inhibition at 10^-5 M after 72 hrs by MTT assay relative to control
# Assay type: functional
# Settings: MDA-MB-231, 72 h, read-out: GI
row,SMILES,inhibition of growth at 10 µM
1,COc1ccc(/C=C/C(=O)Nc2cc3cc(OC)c(O)cc3oc2=O)cc1,61.4%
2,COc1cc2cc(NC(=O)/C=C/c3ccc(Cl)cc3)c(=O)oc2cc1O,70.8%

# Test system: A549
# Assay: Induction of apoptosis in human A549 cells assessed as early apoptotic cells at 0.01 uM after 24 hrs by Annexin V and propidium iodide staining-based flow cytometric analysis (reference value: 8.2%)
# Assay type: functional
# Settings: not given
row,SMILES,Activity
1,COc1cc2cc(NC(=O)/C=C/c3ccc(Cl)cc3)c(=O)oc2cc1O,5.7%

# Test system: A549
# Assay: Induction of apoptosis in human A549 cells assessed as viable cells at 1 uM after 24 hrs by Annexin V and propidium iodide staining-based flow cytometric analysis (reference value: 83%)
# Assay type: functional
# Settings: A549, 24 h, read-out: Activity
row,SMILES,viability at 1 µM
1,COc1cc2cc(NC(=O)/C=C/c3ccc(Cl)cc3)c(=O)oc2cc1O,66.5%

# Test system: A549
# Assay: Cytotoxicity against human A549 cells assessed as growth inhibition at 10^-5 M after 72 hrs by MTT assay relative to control
# Assay type: functional
# Settings: A549, 72 h, read-out: GI
row,SMILES,inhibition of growth at 10 µM
1,COc1ccc(/C=C/C(=O)Nc2cc3cc(OC)c(O)cc3oc2=O)cc1,88.6%
2,COc1cc2cc(NC(=O)/C=C/c3ccc(Cl)cc3)c(=O)oc2cc1O,87.9%

# Test system: HeLa
# Assay: Cytotoxicity against human HeLa cells assessed as growth inhibition at 10^-5 M after 72 hrs by MTT assay relative to control
# Assay type: functional
# Settings: read-out: GI
row,SMILES,inhibition of growth at 10 µM
1,COc1ccc(/C=C/C(=O)Nc2cc3cc(OC)c(O)cc3oc2=O)cc1,60.9%
2,COc1cc2cc(NC(=O)/C=C/c3ccc(Cl)cc3)c(=O)oc2cc1O,86.2%

# Test system: A549
# Assay: Induction of apoptosis in human A549 cells assessed as viable cells at 0.1 uM after 24 hrs by Annexin V and propidium iodide staining-based flow cytometric analysis (reference value: 83%)
# Assay type: functional
# Settings: A549, 24 h, read-out: Activity
row,SMILES,viability at 0.1 µM
1,COc1cc2cc(NC(=O)/C=C/c3ccc(Cl)cc3)c(=O)oc2cc1O,85.7%

# Test system: A549
# Assay: Induction of apoptosis in human A549 cells assessed as dead cells at 1 uM after 24 hrs by Annexin V and propidium iodide staining-based flow cytometric analysis (reference value: 1.4%)
# Assay type: functional
# Settings: not given
row,SMILES,Activity
1,COc1cc2cc(NC(=O)/C=C/c3ccc(Cl)cc3)c(=O)oc2cc1O,1.8%

# Test system: A549
# Assay: Induction of apoptosis in human A549 cells assessed as early apoptotic cells at 1 uM after 24 hrs by Annexin V and propidium iodide staining-based flow cytometric analysis (reference value: 8.2%)
# Assay type: functional
# Settings: not given
row,SMILES,Activity
1,COc1cc2cc(NC(=O)/C=C/c3ccc(Cl)cc3)c(=O)oc2cc1O,24.3%

# Test system: A549
# Assay: Induction of apoptosis in human A549 cells assessed as late apoptotic cells at 0.01 uM after 24 hrs by Annexin V and propidium iodide staining-based flow cytometric analysis (reference value: 7.4%)
# Assay type: functional
# Settings: not given
row,SMILES,Activity
1,COc1cc2cc(NC(=O)/C=C/c3ccc(Cl)cc3)c(=O)oc2cc1O,3.7%

# — ChEMBL document CHEMBL3407428, “Synthesis, in vitro and in vivo antitumor activity of scopoletin-cinnamic acid hybrids” (Eur J Med Chem, 2015)
